Experimental data from ChEMBL document CHEMBL1154754, “Janus kinase 2 inhibitors. Synthesis and characterization of a novel polycyclic azaindole” (J Med Chem, 2009).
Values belong to the compound of their own block, whether it stands above or below them. Activity calls are given as the source filed them. The rule behind the calls is not given here.

What was measured:
[1] = target: Tyrosine-protein kinase JAK2 (Homo sapiens, UniProt O60674); assay: Inhibition of recombinant JAK2
BaF3 = assay: Antitumor activity against JAK2 V617F mutant harboring mouse sBA/F3 cells xenografted in BALB/c mouse assessed as reduced splenomegaly at 15 mg/kg, po bid for 32 days; format: functional, organism-based; parameters: dose 15 mg/kg
Procedure, shortened: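 Leukemia induced in BALB/c mice (n = 12/group) by iv injection of 1 million mJAK2(V617F)-Ba/F3 cells. Dosing began 1 week after implantation: 15 mg/kg oral gavage b.i.d. as a suspension in 5% methylcellulose, or vehicle alone, until day 32 or moribundity. Spleens were harvested and weighed after sacrifice on day 32.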

[2] = target: ALK tyrosine kinase receptor (Homo sapiens, UniProt Q9UM73); assay: Inhibition of ALK
ALK tyrosine kinase receptor, sequence (Q9UM73 whole entry): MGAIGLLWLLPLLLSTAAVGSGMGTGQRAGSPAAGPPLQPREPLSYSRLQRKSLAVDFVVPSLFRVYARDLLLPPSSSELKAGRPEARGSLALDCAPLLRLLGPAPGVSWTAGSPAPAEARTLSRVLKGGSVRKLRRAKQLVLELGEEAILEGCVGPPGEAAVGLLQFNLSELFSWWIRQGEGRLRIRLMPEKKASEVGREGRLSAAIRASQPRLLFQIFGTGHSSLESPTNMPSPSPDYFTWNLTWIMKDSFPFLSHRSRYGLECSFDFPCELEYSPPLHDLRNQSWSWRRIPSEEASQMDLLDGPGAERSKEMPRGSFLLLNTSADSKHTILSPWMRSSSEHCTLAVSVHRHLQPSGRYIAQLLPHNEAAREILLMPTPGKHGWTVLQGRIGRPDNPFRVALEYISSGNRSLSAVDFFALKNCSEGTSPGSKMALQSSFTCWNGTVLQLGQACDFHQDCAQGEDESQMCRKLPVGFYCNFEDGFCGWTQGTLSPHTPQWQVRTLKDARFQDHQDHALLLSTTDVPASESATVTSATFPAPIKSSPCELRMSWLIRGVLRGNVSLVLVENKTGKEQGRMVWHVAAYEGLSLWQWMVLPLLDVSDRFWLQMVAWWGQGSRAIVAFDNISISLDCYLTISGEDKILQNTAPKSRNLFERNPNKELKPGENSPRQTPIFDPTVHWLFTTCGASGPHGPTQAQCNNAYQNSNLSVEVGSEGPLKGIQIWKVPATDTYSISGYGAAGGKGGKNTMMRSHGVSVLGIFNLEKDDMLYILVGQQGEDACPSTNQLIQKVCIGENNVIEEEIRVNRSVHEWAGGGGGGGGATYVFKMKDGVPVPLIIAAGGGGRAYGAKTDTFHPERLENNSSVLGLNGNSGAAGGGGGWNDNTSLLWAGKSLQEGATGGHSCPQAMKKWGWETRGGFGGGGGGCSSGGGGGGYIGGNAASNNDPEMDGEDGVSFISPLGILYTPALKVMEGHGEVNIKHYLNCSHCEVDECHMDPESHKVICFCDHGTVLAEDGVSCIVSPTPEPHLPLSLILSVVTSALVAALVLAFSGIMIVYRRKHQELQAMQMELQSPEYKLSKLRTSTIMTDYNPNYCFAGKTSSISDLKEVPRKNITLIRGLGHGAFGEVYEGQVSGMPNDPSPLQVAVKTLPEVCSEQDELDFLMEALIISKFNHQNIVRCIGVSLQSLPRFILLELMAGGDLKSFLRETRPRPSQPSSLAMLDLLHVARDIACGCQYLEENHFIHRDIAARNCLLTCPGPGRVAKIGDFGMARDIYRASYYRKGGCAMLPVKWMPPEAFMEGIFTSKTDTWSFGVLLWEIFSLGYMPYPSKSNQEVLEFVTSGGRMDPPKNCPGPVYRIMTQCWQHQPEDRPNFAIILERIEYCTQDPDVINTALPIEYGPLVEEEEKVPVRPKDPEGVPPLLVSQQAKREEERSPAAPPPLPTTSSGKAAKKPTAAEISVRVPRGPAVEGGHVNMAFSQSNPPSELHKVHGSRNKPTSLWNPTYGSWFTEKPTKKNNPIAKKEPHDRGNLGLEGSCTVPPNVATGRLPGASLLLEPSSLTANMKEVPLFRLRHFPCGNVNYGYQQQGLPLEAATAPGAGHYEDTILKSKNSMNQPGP

[3] = target: Mast/stem cell growth factor receptor Kit (Homo sapiens, UniProt P10721); assay: Inhibition of cKit
Mast/stem cell growth factor receptor Kit, sequence (P10721 whole entry): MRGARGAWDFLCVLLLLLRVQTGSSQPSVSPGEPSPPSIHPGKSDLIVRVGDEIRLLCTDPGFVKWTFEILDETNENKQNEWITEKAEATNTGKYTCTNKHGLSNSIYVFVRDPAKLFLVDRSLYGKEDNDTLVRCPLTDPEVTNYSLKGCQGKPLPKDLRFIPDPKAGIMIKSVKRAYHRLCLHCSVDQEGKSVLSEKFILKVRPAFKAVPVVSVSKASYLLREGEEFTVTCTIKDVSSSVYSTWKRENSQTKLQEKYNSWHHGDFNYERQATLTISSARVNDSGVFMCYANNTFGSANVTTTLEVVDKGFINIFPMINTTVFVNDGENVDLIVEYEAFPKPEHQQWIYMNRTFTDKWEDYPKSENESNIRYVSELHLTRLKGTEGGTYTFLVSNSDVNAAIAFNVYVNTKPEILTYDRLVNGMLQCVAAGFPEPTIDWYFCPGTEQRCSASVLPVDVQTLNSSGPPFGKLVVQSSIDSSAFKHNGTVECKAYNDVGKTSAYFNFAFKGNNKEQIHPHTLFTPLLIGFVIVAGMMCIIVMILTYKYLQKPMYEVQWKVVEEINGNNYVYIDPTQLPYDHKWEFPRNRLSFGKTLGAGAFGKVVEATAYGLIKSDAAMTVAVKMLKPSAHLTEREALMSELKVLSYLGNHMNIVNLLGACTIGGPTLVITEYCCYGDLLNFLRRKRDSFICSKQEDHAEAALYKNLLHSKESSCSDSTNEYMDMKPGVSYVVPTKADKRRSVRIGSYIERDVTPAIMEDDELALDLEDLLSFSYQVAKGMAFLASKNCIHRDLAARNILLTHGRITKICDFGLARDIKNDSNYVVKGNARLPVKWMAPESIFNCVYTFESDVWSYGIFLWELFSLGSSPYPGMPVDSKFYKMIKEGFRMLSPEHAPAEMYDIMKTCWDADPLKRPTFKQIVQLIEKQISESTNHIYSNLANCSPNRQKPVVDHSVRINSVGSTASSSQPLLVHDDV

[4] = target: T1, Mitogen-activated protein kinase kinase kinase kinase 2 (Homo sapiens, UniProt Q12851); assay: Inhibition of GCK
T1 sequence (Q12851 whole entry): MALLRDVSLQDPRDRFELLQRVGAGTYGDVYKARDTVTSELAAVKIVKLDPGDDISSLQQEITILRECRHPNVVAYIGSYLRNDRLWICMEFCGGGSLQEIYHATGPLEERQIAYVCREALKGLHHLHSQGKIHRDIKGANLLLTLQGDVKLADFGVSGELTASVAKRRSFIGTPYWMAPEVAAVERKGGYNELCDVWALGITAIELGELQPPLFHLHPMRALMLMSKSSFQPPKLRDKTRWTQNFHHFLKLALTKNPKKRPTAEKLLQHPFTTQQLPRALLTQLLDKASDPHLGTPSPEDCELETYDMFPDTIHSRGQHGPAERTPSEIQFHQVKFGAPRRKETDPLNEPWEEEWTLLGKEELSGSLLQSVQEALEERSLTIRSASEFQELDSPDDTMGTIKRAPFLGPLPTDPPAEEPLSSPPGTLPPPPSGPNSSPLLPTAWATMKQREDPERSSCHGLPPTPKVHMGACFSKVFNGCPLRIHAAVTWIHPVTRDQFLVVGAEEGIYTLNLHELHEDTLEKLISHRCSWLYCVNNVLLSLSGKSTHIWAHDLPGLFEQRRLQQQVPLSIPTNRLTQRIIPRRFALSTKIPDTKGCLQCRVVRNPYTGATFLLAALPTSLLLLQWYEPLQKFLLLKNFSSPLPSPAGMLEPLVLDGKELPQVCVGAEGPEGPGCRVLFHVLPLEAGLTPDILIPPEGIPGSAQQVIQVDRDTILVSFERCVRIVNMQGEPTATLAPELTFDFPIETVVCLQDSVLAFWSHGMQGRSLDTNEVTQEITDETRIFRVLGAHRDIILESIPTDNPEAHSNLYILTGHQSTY

[5] = Cmax in Sprague-Dawley rat at 1.8 mg/kg, iv by LC/MS/MS method; format: ADME, organism-based; parameters: dose 1.8 mg/kg, route intravenous; conditions: in vivo
Procedure, shortened: (§1)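 Male Charles River Sprague-Dawley rats and Fox Chase SCID (CB-17) mice, dosed iv or po. Plasma drug concentrations measured by a specific LC/MS/MS method. Pharmacokinetic parameters are reported as mean values.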

[6] = AUC (0 to infinity) in Sprague-Dawley rat at 1.8 mg/kg, iv by LC/MS/MS method; format: ADME, organism-based; parameters: time infinity, dose 1.8 mg/kg, route intravenous; conditions: plasma; procedure, shortened: as §1
[7] = Half life in Sprague-Dawley rat at 1.8 mg/kg, iv by LC/MS/MS method; format: ADME, organism-based; parameters: dose 1.8 mg/kg, route intravenous; conditions: in vivo; procedure, shortened: as §1
[8] = Clearance in Sprague-Dawley rat at 1.8 mg/kg, iv by LC/MS/MS method; format: ADME, organism-based; parameters: dose 1.8 mg/kg, route intravenous; conditions: in vivo; procedure, shortened: as §1
[9] = Volume of distribution at steady state in Sprague-Dawley rat at 1.8 mg/kg, iv by LC/MS/MS method; format: ADME, organism-based; parameters: dose 1.8 mg/kg, route intravenous; conditions: in vivo, read-out: Vdss; procedure, shortened: as §1
[10] = Cmax in Sprague-Dawley rat at 10 mg/kg, po by LC/MS/MS method; format: ADME, organism-based; parameters: dose 10 mg/kg, route oral; conditions: in vivo; procedure, shortened: as §1
[11] = Tmax in Sprague-Dawley rat at 10 mg/kg, po by LC/MS/MS method; format: ADME, organism-based; parameters: dose 10 mg/kg, route oral; conditions: in vivo; procedure, shortened: as §1
[12] = AUC (0 to infinity) in Sprague-Dawley rat at 10 mg/kg, po by LC/MS/MS method; format: ADME, organism-based; parameters: time infinity, dose 10 mg/kg, route oral; conditions: plasma; procedure, shortened: as §1
[13] = Half life in Sprague-Dawley rat at 10 mg/kg, po by LC/MS/MS method; format: ADME, organism-based; parameters: dose 10 mg/kg, route oral; conditions: in vivo; procedure, shortened: as §1
[14] = Oral bioavailability in Sprague-Dawley rat at 10 mg/kg by LC/MS/MS method; format: ADME, organism-based; conditions: in vivo; procedure, shortened: as §1
[15] = Cmax in CB17 mouse at 9 mg/kg, iv by LC/MS/MS method; format: ADME, organism-based; parameters: dose 9 mg/kg, route intravenous; conditions: in vivo; procedure, shortened: as §1
[16] = AUC (0 to infinity) in CB17 mouse at 9 mg/kg, iv by LC/MS/MS method; format: ADME, organism-based; parameters: time infinity, dose 9 mg/kg, route intravenous; conditions: plasma; procedure, shortened: as §1
[17] = Half life in CB17 mouse at 9 mg/kg, iv by LC/MS/MS method; format: ADME, organism-based; parameters: dose 9 mg/kg, route intravenous; conditions: in vivo; procedure, shortened: as §1
[18] = Clearance in CB17 mouse at 9 mg/kg, iv by LC/MS/MS method; format: ADME, organism-based; parameters: dose 9 mg/kg, route intravenous; conditions: in vivo; procedure, shortened: as §1
[19] = Volume of distribution at steady state in CB17 mouse at 9 mg/kg, iv by LC/MS/MS method; format: ADME, organism-based; parameters: dose 9 mg/kg, route intravenous; conditions: in vivo, read-out: Vdss; procedure, shortened: as §1
[20] = Cmax in CB17 mouse at 10 mg/kg, po by LC/MS/MS method; format: ADME, organism-based; parameters: dose 10 mg/kg, route oral; conditions: in vivo; procedure, shortened: as §1
[21] = Tmax in CB17 mouse at 10 mg/kg, po by LC/MS/MS method; format: ADME, organism-based; parameters: dose 10 mg/kg, route oral; conditions: in vivo; procedure, shortened: as §1
[22] = AUC (0 to infinity) in CB17 mouse at 10 mg/kg, po by LC/MS/MS method; format: ADME, organism-based; parameters: time infinity, dose 10 mg/kg, route oral; conditions: plasma; procedure, shortened: as §1
[23] = Half life in CB17 mouse at 10 mg/kg, po by LC/MS/MS method; format: ADME, organism-based; parameters: dose 10 mg/kg, route oral; conditions: in vivo; procedure, shortened: as §1
[24] = Oral bioavailability life in CB17 mouse at 10 mg/kg by LC/MS/MS method; format: ADME, organism-based; conditions: in vivo; procedure, shortened: as §1
Mus musculus = assay: Improvement in survival of BALB/c mouse xenografted with JAK2 V617F mutant harboring mouse Ba/F3 cells assessed as survival days at 15 mg/kg, po bid for 32 days; format: functional, BaF3
Procedure, shortened: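 BALB/c mice (n = 12/group) received one million mJAK2-Ba/F3 cells (murine Ba/F3 carrying mutant V617F JAK2) intravenously. Treatment started 1 week after implantation. Dosing was 15 mg/kg by oral gavage twice daily as a suspension in 5% methylcellulose, with a vehicle-only control group. Dosing continued until day 32 or moribundity. Survival was shown as Kaplan-Meier plots, and unrelated cage deaths were censored.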

[25] = target: T2, Tyrosine-protein kinase JAK3 (Homo sapiens, UniProt P52333); assay: Inhibition of recombinant JAK3
T2 sequence (P52333 whole entry): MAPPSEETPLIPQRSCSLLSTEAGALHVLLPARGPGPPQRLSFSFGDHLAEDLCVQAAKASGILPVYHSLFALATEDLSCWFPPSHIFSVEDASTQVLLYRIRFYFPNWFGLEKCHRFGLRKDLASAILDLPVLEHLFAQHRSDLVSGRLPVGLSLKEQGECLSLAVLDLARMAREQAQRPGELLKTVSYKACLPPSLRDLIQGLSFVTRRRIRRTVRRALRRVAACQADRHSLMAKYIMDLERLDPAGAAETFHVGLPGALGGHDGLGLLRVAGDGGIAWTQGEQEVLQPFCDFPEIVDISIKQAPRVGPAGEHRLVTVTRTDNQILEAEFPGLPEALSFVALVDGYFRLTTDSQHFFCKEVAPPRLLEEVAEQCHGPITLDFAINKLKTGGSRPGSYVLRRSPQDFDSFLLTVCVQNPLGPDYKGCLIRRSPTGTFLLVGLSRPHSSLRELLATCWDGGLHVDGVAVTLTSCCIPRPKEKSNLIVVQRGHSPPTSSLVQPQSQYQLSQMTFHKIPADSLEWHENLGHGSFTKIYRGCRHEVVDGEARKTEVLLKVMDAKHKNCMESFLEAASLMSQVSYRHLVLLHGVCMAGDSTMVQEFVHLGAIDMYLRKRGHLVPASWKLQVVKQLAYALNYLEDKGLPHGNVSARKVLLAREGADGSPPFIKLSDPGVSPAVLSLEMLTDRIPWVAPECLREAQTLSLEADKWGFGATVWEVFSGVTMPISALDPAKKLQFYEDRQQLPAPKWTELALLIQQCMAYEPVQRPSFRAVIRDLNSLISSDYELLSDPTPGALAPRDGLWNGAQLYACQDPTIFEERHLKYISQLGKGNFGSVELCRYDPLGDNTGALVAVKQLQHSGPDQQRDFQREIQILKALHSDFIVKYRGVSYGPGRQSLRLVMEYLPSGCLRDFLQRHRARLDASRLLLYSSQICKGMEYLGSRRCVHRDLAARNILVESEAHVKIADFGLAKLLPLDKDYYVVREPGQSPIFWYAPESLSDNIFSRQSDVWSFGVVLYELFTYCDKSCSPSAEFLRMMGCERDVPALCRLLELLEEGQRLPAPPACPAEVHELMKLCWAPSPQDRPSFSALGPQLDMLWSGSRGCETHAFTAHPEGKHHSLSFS

[26] = target: T2, Tyrosine-protein kinase JAK3; assay: Inhibition of JAK3 in […] assessed as inhibition of IL2-induced STAT5 phosphorylation by flow cytometry; format: cell-based

Tyrosine-protein kinase JAK2, sequence (O60674 whole entry): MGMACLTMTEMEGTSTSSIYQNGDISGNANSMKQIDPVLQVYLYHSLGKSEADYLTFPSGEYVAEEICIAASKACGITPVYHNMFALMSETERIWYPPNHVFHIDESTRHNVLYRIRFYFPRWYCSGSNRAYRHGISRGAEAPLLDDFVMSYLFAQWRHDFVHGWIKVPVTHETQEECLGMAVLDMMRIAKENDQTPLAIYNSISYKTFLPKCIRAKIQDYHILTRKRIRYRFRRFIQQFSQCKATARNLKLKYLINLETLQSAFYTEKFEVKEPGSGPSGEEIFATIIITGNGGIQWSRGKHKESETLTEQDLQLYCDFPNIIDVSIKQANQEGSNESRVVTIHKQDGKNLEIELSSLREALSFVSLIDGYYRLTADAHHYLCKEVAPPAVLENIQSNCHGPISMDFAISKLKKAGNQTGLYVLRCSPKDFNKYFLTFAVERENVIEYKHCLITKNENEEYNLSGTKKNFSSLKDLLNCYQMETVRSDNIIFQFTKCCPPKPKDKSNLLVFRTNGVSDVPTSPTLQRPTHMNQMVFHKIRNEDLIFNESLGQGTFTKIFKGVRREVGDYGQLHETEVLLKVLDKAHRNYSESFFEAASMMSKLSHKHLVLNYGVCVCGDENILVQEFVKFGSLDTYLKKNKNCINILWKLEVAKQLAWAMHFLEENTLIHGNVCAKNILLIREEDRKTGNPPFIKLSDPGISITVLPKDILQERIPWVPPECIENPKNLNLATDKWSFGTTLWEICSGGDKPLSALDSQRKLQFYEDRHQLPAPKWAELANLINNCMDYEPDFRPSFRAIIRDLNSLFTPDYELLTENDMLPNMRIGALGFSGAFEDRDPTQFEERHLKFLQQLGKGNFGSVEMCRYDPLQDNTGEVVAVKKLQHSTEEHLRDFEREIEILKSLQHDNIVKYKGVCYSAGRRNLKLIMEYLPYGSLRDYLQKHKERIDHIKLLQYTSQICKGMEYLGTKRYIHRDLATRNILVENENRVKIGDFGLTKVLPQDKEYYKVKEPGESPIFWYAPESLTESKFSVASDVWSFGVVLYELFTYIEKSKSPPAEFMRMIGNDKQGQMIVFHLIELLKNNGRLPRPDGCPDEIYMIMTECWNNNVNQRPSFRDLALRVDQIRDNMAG

Ki [1]: 260 nM
Compound: Clc1cnc2[nH]cc(-c3ccccc3)c2c1

Compound: O=C1Nc2ccccc2-c2ccnc3[nH]cc(c23)C1c1ccc(O)cc1 (stereo not given) [listing 1 of 2 here]
Activity (BaF3): Active

Compound: O=C1Nc2ccccc2-c2ccnc3[nH]cc(c23)C1c1ccc(O)cc1 (stereo not given) [listing 2 of 2 here]
Ki [2]: 17 nM
Ki [3]: 190 nM
IC50 [4]: 340 nM
Cmax [5]: 700 ng/mL
AUC(0-inf) [6]: 1260 ng·h/mL
half-life [7]: 3.4 h
clearance [8]: 23.8 mL/min/kg
Vd [9]: 5.7 L/kg
Cmax [10]: 1080 ng/mL
Tmax [11]: 3 h
AUC(0-inf) [12]: 7700 ng·h/mL
half-life [13]: 3.6 h
bioavailability [14]: 100%
Cmax [15]: 7300 ng/mL
AUC(0-inf) [16]: 12500 ng·h/mL
half-life [17]: 2.7 h
clearance [18]: 12.1 mL/min/kg
Vd [19]: 2.3 L/kg
Cmax [20]: 1000 ng/mL
Tmax [21]: 2 h
AUC(0-inf) [22]: 8300 ng·h/mL
half-life [23]: 3.2 h
bioavailability [24]: 66.1%
Survival (Mus musculus): 32 days

Compound: c1ccc(-c2ncnc3[nH]ccc23)cc1
Ki [1]: 480 nM

Compound: O=C1Nc2ccccc2-c2ccnc3[nH]cc(c23)C1c1ccc(O)cc1 (single isomer, unassigned; atropisomer 2)
Ki [25]: 6 nM

Compound: O=C1Nc2ccccc2-c2ccnc3[nH]cc(c23)C1c1ccc(O)cc1 (single isomer, unassigned; atropisomer 1)
Ki [25]: 5.5 nM
IC50 [26]: 1530 nM
